Assay results from ChEMBL document CHEMBL4689842, “EUbOPEN Chemogenomics Library wave 1” (2021).

Tested on: Fibroblast
Test: Multiplex assay against human fibroblast
Assay type: toxicity, cell-based
Method in brief: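 At seeding, live cells were stained with Hoechst33342, BioTracker Green Microtubule Cytoskeleton Dye, MitoTracker Red and Annexin V Alexa Fluor 680. After compound addition they were imaged on a CQ1 microscope at 37°C and 5% CO2, and CellPathfinder machine-learning gating sorted them into Hoechst high-intensity objects or normal cells, with normal cells further split into healthy, pyknosed or fragmented nuclei and pyknosed cells into mitotic or apoptotic. Tubulin, mitochondrial-mass and membrane-permeability phenotypes are given as per cents of cells with healthy nuclei.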

[1] = 12 h, 1 µM, compound concentration 1 uM, replicate 1
[2] = 12 h, 1 µM, compound concentration 1 uM, replicate 2
[3] = 12 h, 10 µM, compound concentration 10 uM, replicate 1
[4] = 12 h, 10 µM, compound concentration 10 uM, replicate 2
[5] = 24 h, 1 µM, compound concentration 1 uM, replicate 1
[6] = 24 h, 1 µM, compound concentration 1 uM, replicate 2
[7] = 24 h, 10 µM, compound concentration 10 uM, replicate 1
[8] = 24 h, 10 µM, compound concentration 10 uM, replicate 2
[9] = 48 h, 1 µM, compound concentration 1 uM, replicate 1
[10] = 48 h, 1 µM, compound concentration 1 uM, replicate 2
[11] = 48 h, 10 µM, compound concentration 10 uM, replicate 1
[12] = 48 h, 10 µM, compound concentration 10 uM, replicate 2

Question: `CCc1nn(CCCN2CCN(c3cccc(Cl)c3)CC2)c(=O)n1CCOc1ccccc1.Cl` [NEFAZODONE HYDROCHLORIDE] was tested. Which “Population Apoptotic (%)” value [1] did it give?
Answer: 60%

Question: What about the “Population Fragmented Nuclei (%)” value [1] of the same compound?
Answer: 16%

Question: What about the “Population Healthy Nuclei (%)” value [1] of the same compound?
Answer: 47%

Question: What about the “Population Hoechst High Intensity Objects (%)” value [1] of the same compound?
Answer: 13%

Question: And the “Population Membrane Permeable-Phenotype (%)” value [1]?
Answer: 31%

Question: What about the “Population Mitochondria Different-Phenotype (%)” value [1] of the same compound?
Answer: 10%

Question: And the “Population Mitotic Cells (%)” value [1]?
Answer: 40%

Question: What about the “Population Normal (%)” value [1] of the same compound?
Answer: 86%

Question: What about the “Population Pyknosed Nuclei (%)” value [1] of the same compound?
Answer: 35%

Question: What about the “Population Tubulin-Different-Phenotype (%)” value [1] of the same compound?
Answer: 75%

Question: And the “Total Cell Count” value [1]?
Answer: 176

Question: And the “Population Apoptotic (%)” value [2]?
Answer: 0%

Question: And the “Population Fragmented Nuclei (%)” value [2]?
Answer: 8%

Question: What about the “Population Healthy Nuclei (%)” value [2] of the same compound?
Answer: 89%

Question: And the “Population Hoechst High Intensity Objects (%)” value [2]?
Answer: 6%

Question: And the “Population Membrane Permeable-Phenotype (%)” value [2]?
Answer: 3%

Question: And the “Population Mitochondria Different-Phenotype (%)” value [2]?
Answer: 9%

Question: And the “Population Mitotic Cells (%)” value [2]?
Answer: 100%

Question: What about the “Population Normal (%)” value [2] of the same compound?
Answer: 93%

Question: What about the “Population Pyknosed Nuclei (%)” value [2] of the same compound?
Answer: 1%

Question: And the “Population Tubulin-Different-Phenotype (%)” value [2]?
Answer: 29%

Question: And the “Total Cell Count” value [2]?
Answer: 68

Question: What about the “Population Apoptotic (%)” value [3] of the same compound?
Answer: 81%

Question: What about the “Population Fragmented Nuclei (%)” value [3] of the same compound?
Answer: 24%

Question: And the “Population Healthy Nuclei (%)” value [3]?
Answer: 45%

Question: And the “Population Hoechst High Intensity Objects (%)” value [3]?
Answer: 10%

Question: What about the “Population Membrane Permeable-Phenotype (%)” value [3] of the same compound?
Answer: 1%

Question: What about the “Population Mitochondria Different-Phenotype (%)” value [3] of the same compound?
Answer: 84%

Question: What about the “Population Mitotic Cells (%)” value [3] of the same compound?
Answer: 18%

Question: And the “Population Normal (%)” value [3]?
Answer: 89%

Question: What about the “Population Pyknosed Nuclei (%)” value [3] of the same compound?
Answer: 30%

Question: And the “Population Tubulin-Different-Phenotype (%)” value [3]?
Answer: 96%

Question: And the “Total Cell Count” value [3]?
Answer: 157

Question: And the “Population Apoptotic (%)” value [4]?
Answer: 69%

Question: And the “Population Fragmented Nuclei (%)” value [4]?
Answer: 9%

Question: And the “Population Healthy Nuclei (%)” value [4]?
Answer: 69%

Question: And the “Population Hoechst High Intensity Objects (%)” value [4]?
Answer: 3%

Question: And the “Population Membrane Permeable-Phenotype (%)” value [4]?
Answer: 60%

Question: And the “Population Mitochondria Different-Phenotype (%)” value [4]?
Answer: 97%

Question: And the “Population Mitotic Cells (%)” value [4]?
Answer: 30%

Question: And the “Population Normal (%)” value [4]?
Answer: 96%

Question: And the “Population Pyknosed Nuclei (%)” value [4]?
Answer: 20%

Question: And the “Population Tubulin-Different-Phenotype (%)” value [4]?
Answer: 97%

Question: And the “Total Cell Count” value [4]?
Answer: 61

Question: And the “Population Apoptotic (%)” value [5]?
Answer: 52%

Question: What about the “Population Fragmented Nuclei (%)” value [5] of the same compound?
Answer: 20%

Question: What about the “Population Healthy Nuclei (%)” value [5] of the same compound?
Answer: 57%

Question: What about the “Population Hoechst High Intensity Objects (%)” value [5] of the same compound?
Answer: 14%

Question: What about the “Population Membrane Permeable-Phenotype (%)” value [5] of the same compound?
Answer: 16%

Question: And the “Population Mitochondria Different-Phenotype (%)” value [5]?
Answer: 17%

Question: And the “Population Mitotic Cells (%)” value [5]?
Answer: 47%

Question: And the “Population Normal (%)” value [5]?
Answer: 85%

Question: And the “Population Pyknosed Nuclei (%)” value [5]?
Answer: 22%

Question: What about the “Population Tubulin-Different-Phenotype (%)” value [5] of the same compound?
Answer: 68%

Question: And the “Total Cell Count” value [5]?
Answer: 175

Question: And the “Population Apoptotic (%)” value [6]?
Answer: 50%

Question: And the “Population Fragmented Nuclei (%)” value [6]?
Answer: 8%

Question: What about the “Population Healthy Nuclei (%)” value [6] of the same compound?
Answer: 85%

Question: And the “Population Hoechst High Intensity Objects (%)” value [6]?
Answer: 2%

Question: And the “Population Membrane Permeable-Phenotype (%)” value [6]?
Answer: 1%

Question: What about the “Population Mitochondria Different-Phenotype (%)” value [6] of the same compound?
Answer: 15%

Question: What about the “Population Mitotic Cells (%)” value [6] of the same compound?
Answer: 50%

Question: What about the “Population Normal (%)” value [6] of the same compound?
Answer: 97%

Question: What about the “Population Pyknosed Nuclei (%)” value [6] of the same compound?
Answer: 5%

Question: What about the “Population Tubulin-Different-Phenotype (%)” value [6] of the same compound?
Answer: 33%

Question: What about the “Total Cell Count” value [6] of the same compound?
Answer: 71

Question: And the “Population Apoptotic (%)” value [7]?
Answer: 80%

Question: And the “Population Fragmented Nuclei (%)” value [7]?
Answer: 23%

Question: And the “Population Healthy Nuclei (%)” value [7]?
Answer: 58%

Question: What about the “Population Hoechst High Intensity Objects (%)” value [7] of the same compound?
Answer: 22%

Question: What about the “Population Membrane Permeable-Phenotype (%)” value [7] of the same compound?
Answer: 3%

Question: What about the “Population Mitochondria Different-Phenotype (%)” value [7] of the same compound?
Answer: 86%

Question: And the “Population Mitotic Cells (%)” value [7]?
Answer: 20%

Question: What about the “Population Normal (%)” value [7] of the same compound?
Answer: 77%

Question: What about the “Population Pyknosed Nuclei (%)” value [7] of the same compound?
Answer: 18%

Question: And the “Population Tubulin-Different-Phenotype (%)” value [7]?
Answer: 100%

Question: And the “Total Cell Count” value [7]?
Answer: 177

Question: What about the “Population Fragmented Nuclei (%)” value [8] of the same compound?
Answer: 22%

Question: And the “Population Healthy Nuclei (%)” value [8]?
Answer: 56%

Question: And the “Population Hoechst High Intensity Objects (%)” value [8]?
Answer: 1%

Question: And the “Population Membrane Permeable-Phenotype (%)” value [8]?
Answer: 80%

Question: And the “Population Mitochondria Different-Phenotype (%)” value [8]?
Answer: 100%

Question: What about the “Population Normal (%)” value [8] of the same compound?
Answer: 98%

Question: What about the “Population Pyknosed Nuclei (%)” value [8] of the same compound?
Answer: 20%

Question: And the “Total Cell Count” value [8]?
Answer: 72

Question: What about the “Population Apoptotic (%)” value [9] of the same compound?
Answer: 43%

Question: What about the “Population Fragmented Nuclei (%)” value [9] of the same compound?
Answer: 30%

Question: And the “Population Healthy Nuclei (%)” value [9]?
Answer: 58%

Question: What about the “Population Hoechst High Intensity Objects (%)” value [9] of the same compound?
Answer: 19%

Question: What about the “Population Membrane Permeable-Phenotype (%)” value [9] of the same compound?
Answer: 19%

Question: What about the “Population Mitochondria Different-Phenotype (%)” value [9] of the same compound?
Answer: 5%

Question: What about the “Population Mitotic Cells (%)” value [9] of the same compound?
Answer: 56%

Question: What about the “Population Normal (%)” value [9] of the same compound?
Answer: 80%

Question: What about the “Population Pyknosed Nuclei (%)” value [9] of the same compound?
Answer: 11%

Question: What about the “Population Tubulin-Different-Phenotype (%)” value [9] of the same compound?
Answer: 51%

Question: And the “Total Cell Count” value [9]?
Answer: 178

Question: And the “Population Apoptotic (%)” value [10]?
Answer: 50%

Question: And the “Population Healthy Nuclei (%)” value [10]?
Answer: 67%

Question: What about the “Population Hoechst High Intensity Objects (%)” value [10] of the same compound?
Answer: 13%

Question: And the “Population Membrane Permeable-Phenotype (%)” value [10]?
Answer: 6%

Question: And the “Population Mitochondria Different-Phenotype (%)” value [10]?
Answer: 14%

Question: And the “Population Mitotic Cells (%)” value [10]?
Answer: 50%

Question: And the “Population Normal (%)” value [10]?
Answer: 86%

Question: And the “Population Pyknosed Nuclei (%)” value [10]?
Answer: 1%

Question: And the “Population Tubulin-Different-Phenotype (%)” value [10]?
Answer: 71%

Question: And the “Total Cell Count” value [10]?
Answer: 127

Question: And the “Population Apoptotic (%)” value [11]?
Answer: 85%

Question: What about the “Population Fragmented Nuclei (%)” value [11] of the same compound?
Answer: 40%

Question: What about the “Population Healthy Nuclei (%)” value [11] of the same compound?
Answer: 55%

Question: What about the “Population Hoechst High Intensity Objects (%)” value [11] of the same compound?
Answer: 34%

Question: And the “Population Membrane Permeable-Phenotype (%)” value [11]?
Answer: 1%

Question: And the “Population Mitochondria Different-Phenotype (%)” value [11]?
Answer: 62%

Question: What about the “Population Mitotic Cells (%)” value [11] of the same compound?
Answer: 14%

Question: And the “Population Normal (%)” value [11]?
Answer: 65%

Question: And the “Population Pyknosed Nuclei (%)” value [11]?
Answer: 4%

Question: What about the “Population Tubulin-Different-Phenotype (%)” value [11] of the same compound?
Answer: 96%

Question: What about the “Total Cell Count” value [11] of the same compound?
Answer: 257

Question: What about the “Population Apoptotic (%)” value [12] of the same compound?
Answer: 50%

Question: And the “Population Fragmented Nuclei (%)” value [12]?
Answer: 43%

Question: And the “Population Healthy Nuclei (%)” value [12]?
Answer: 54%

Question: And the “Population Hoechst High Intensity Objects (%)” value [12]?
Answer: 25%

Question: What about the “Population Membrane Permeable-Phenotype (%)” value [12] of the same compound?
Answer: 2%

Question: What about the “Population Mitochondria Different-Phenotype (%)” value [12] of the same compound?
Answer: 59%

Question: What about the “Population Mitotic Cells (%)” value [12] of the same compound?
Answer: 50%

Question: What about the “Population Normal (%)” value [12] of the same compound?
Answer: 75%

Question: What about the “Population Pyknosed Nuclei (%)” value [12] of the same compound?
Answer: 2%

Question: And the “Population Tubulin-Different-Phenotype (%)” value [12]?
Answer: 95%

Question: What about the “Total Cell Count” value [12] of the same compound?
Answer: 232
